Screens: PubChem BioAssay, several laboratories
Platelet DG rel: platelet dense granule release activity; human platelet-rich plasma, SFLLRN dense granule ATP release, luminescence; inhibition, %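 (compounds screened at 7.5 µM in platelet-rich plasma)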; 300,000 compounds, 0.22% hits;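 active = mean replicate score, as percent of positive control, at or above 50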
FXIIa inh: factor XIIa (human) inhibition | P00748 | 220,000 compounds, 0.3% hits | inhibition, % at 5 µM | purified FXIIa, Boc-QGR-AMC fluorogenic substrate, 2 h; in the data active = inhibition above about 40%
FXIa inh: blocks human coagulation factor XIa protease activity; P03951; purified FXIa, Boc-Glu-Ala-Arg-AMC fluorogenic substrate; inhibition, % at 5 µM; 220,000 compounds, 0.14% hits; AID 798;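 active = inhibition of at least 40%; inactive = inhibition below 40%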;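 also: fluorescence of freed AMC excited at 355 nm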
Wee1 stabilizer: blocks degradation of human Wee1 kinase. HeLa Luc-Wee1K328M stability, luciferase luminescence; 100% = proteasome inhibitor MG132 effect. reporter increase, % at 5 µM. AID 1321. P30291. 220,000 compounds, 1.2% hits;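 active = activation above the mean of all tested compounds plus 3 SD, set per screening run, cut at about 8.8% in these data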;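 also: cells exposed to compound for 20 h before luminescence read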
thrombin 1536: inhibitors of human thrombin. P00734. alpha-thrombin, Boc-VPR-AMC fluorogenic substrate cleavage. inhibition, % at 5 µM. 220,000 compounds, 0.26% hits;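 active = inhibition at or above 40%; inactive = inhibition below 40%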
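Material: human alpha-thrombin protein. Incubation: reaction at ambient temperature. Technique: fluorescence of released AMC, ex 355 nm, em 460 nm. Control set: no-compound enzyme wells and no-enzyme blanks. Also added: Boc-VPR-AMC substrate, 15 µM final. Buffer or medium: pH 7.5 Tris (50 mM) with NaCl 150 mM, Tween 20 0.05%.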
KLK5 inh: blocks human kallikrein 5 protease activity; 210,000 compounds, 0.59% hits; recombinant hK5, fluorogenic AMC substrate cleavage; Q9Y337; AID 873; inhibition, % at 5 µM;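 active = inhibition of 40% or more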
Target sequence (Q9Y337 67-293 limits assumed): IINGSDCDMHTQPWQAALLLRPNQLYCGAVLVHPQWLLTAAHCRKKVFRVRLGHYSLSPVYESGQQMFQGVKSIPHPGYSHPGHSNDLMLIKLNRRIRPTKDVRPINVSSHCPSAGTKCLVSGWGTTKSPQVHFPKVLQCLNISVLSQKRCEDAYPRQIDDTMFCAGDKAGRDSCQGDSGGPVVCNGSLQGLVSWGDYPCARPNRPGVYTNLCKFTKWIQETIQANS
Numbers stand for hits; n = inactive; x = no result given. A selection: hits, their analogues and other compounds. The true share with any hit is near 1.8%.

SMILES	Platelet DG rel	FXIIa inh	FXIa inh	Wee1 stabilizer	thrombin 1536	KLK5 inh
CN(C)C(CNC(=O)c1cccc(S(=O)(=O)NCc2ccccc2)c1)c1ccco1 (stereo not drawn)	n	x	x	x	x	x
COc1ccc(C2NC(=O)NC(C)=C2[N+](=O)[O-])cc1 (stereo not drawn)	n	x	x	x	x	x
CCCOc1ccc(CNC(=O)c2ccc3c(c2)N(CC)CCS3)cc1	96	x	x	x	x	x
CCc1nnc(NC(=O)C2Cc3ccccc3CN2S(=O)(=O)CC)s1 (stereo not drawn)	n	n	n	n	n	n
CC(C)c1ccc(C(=O)NCc2ccc(Cl)cc2)cc1	n	n	n	n	n	n
O=c1c2[nH]cnc2n(-c2cccc(Br)c2)c(=O)n1Cc1ccccc1	n	x	x	x	x	x
CCO[C@@H]1OC(C(=O)Nc2ccccc2)=C[C@H](C2CC2)[C@H]1CCCO	n	n	n	n	n	n
CCOC(=O)N1CCN(C(=O)c2cccn3c(=O)c4cc(Br)ccc4nc23)CC1	n	n	n	n	n	n
CCOc1ccc(N2C(=O)CC(Sc3nc4ccc(OCC)cc4s3)C2=O)cc1 (stereo not drawn)	55.8	x	x	n	x	x
CCOC(=O)Nc1csnn1	n	n	n	n	n	n
COc1cccc(/C=N/Nc2ncccc2[N+](=O)[O-])c1OC	82	n	n	n	n	n
CC(C)(C)c1ccc(C(=O)Nc2ccc(Oc3cccnc3)nc2)cc1	n	n	n	n	n	n
Fc1cccc(Cl)c1CNC(c1ccccc1)c1ccccc1	n	n	n	9.1	n	n
O=C(Nc1cccc(F)c1)C1CC(=O)N(c2ccc(Br)cc2)C1 (stereo not drawn)	n	n	n	n	n	79
CC(Oc1ccc(F)cc1)C(=O)Nc1cc(S(=O)(=O)N2CCCCC2)ccc1N1CCOCC1 (stereo not drawn)	n	x	x	x	x	x
O=C(N/N=C/c1ccco1)c1ccncc1	n	n	n	15.0	n	n
Nc1nnc(SCCCC(=O)c2ccccc2)s1	n	n	n	n	46	n
Cc1noc(/C=C/c2ccccc2F)c1S(=O)(=O)N1CCC(C(=O)N2CCN(C)CC2)CC1	n	x	x	x	x	x
CCN(CC)c1ccc(/C=N/N2C(C)CCCC2C)c(O)c1 (stereo not drawn)	n	x	x	x	x	x
O=C(CSc1nnnn1C1CCCC1)NCc1cccs1	n	n	n	n	n	n
COc1nc(N2CCOCC2)nc(-n2cccc2)n1	n	n	n	9.2	n	n
COc1ccc(OC)c(NS(=O)(=O)c2ccc(Br)s2)c1	n	n	n	9.0	n	n
O=C(COc1ccc(Cl)cc1)NCCCNC(=O)c1ccncc1	n	x	x	x	x	x
CC1(C)CC(=O)c2c(Cc3ccccc3)n[nH]c2C1	n	n	n	n	n	50
CCCCN(C(=O)C1CC(=O)N(Cc2ccc(C)cc2)C1)c1c(N)n(CC(C)C)c(=O)[nH]c1=O (stereo not drawn)	n	x	x	x	x	x
SMILES	Platelet DG rel	FXIIa inh	FXIa inh	Wee1 stabilizer	thrombin 1536	KLK5 inh
COc1ccc([N+](=O)[O-])cc1NCc1ccco1	n	n	81.1	n	n	n
Cc1ccc(S(=O)(=O)CCC(=O)OCn2nnc3ccccc3c2=O)cc1	n	x	n	n	n	n
CCOc1ccccc1NC(=O)CN1C(=O)COc2ccc(Cl)cc21	n	n	n	n	n	43
C=CCNc1ncnc2sc(SC)nc12	n	n	n	10	n	n
N/C(=N\S(=O)(=O)c1ccccc1)c1ccc([N+](=O)[O-])cc1	n	n	n	n	48	n
O=C(COS(=O)c1ccccc1)Nc1cc(Cl)ccc1N1CCOCC1 (stereo not drawn)	n	n	n	9.0	n	n
O=C(O)CC(Cc1ccc(Br)cc1)C(=O)O (stereo not drawn)	n	61.4	n	n	n	n
Cc1cc2ncc(-c3ccccc3)nc2cc1C	n	x	x	x	x	x
COc1cc(Cl)c(S(=O)(=O)N2CC(C)OC(C)C2)cc1Cl (stereo not drawn)	n	n	n	n	n	54
COc1ccc(S(=O)(=O)Nc2ccccc2C(=O)N2CCOCC2)cc1Br	n	x	x	x	x	x
Cc1ccccc1OCCCCc1c(C)n[nH]c1C	n	n	n	10	n	n
